This note sets out measurements from ChEMBL document CHEMBL4400560, “Discovery and optimization of novel piperazines as potent inhibitors of fatty acid synthase (FASN)” (Bioorg Med Chem Lett, 2019).

The test system of series [1] is PC-3. As to the kind of experiment: Antiproliferative activity against human PC3 cells after 96 hrs by MTT assay. Type of series: functional, cell-based. To be noted: PC-3, 96 h. The method in brief: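 PC3 prostate cancer cells grown in medium with 10% lipid-reduced serum, a condition in which growth depends on de novo lipogenesis, in the presence of inhibitor. Antiproliferative IC50 reported as the mean of at least two separate runs.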
In general terms: Formazan colour is commonly taken as a measure of viable cells.

For series [2], the target named is T1, Fatty acid synthase (Homo sapiens, UniProt P49327). As to the kind of experiment: Inhibition of full length recombinant human FASN using acetyl-CoA/malonyl-CoA as substrate preincubated for 60 mins followed by substrate addition and measured after 90 mins in presence of NADPH. The procedure, abridged:
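Full-length recombinant human FASN. CoA released is detected as a fluorescent conjugate with the coumarin maleimide CPM. IC50 is the mean of at least two separate runs.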

A short description of series [3]: Kinetic solubility of compound at pH 7.4. It is filed as physicochemical. As to conditions: buffer, read-out: Kinetic_solubility. The method in brief:
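Kinetic solubility measured at pH 7.4.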

Series [4] is described as follows: Stability in mouse liver microsomes assessed as compound remaining after 30 mins. Type of series: ADME, Microsome. To be noted: read-out: Stability. The method in brief:
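Mouse liver microsomes, 30-min incubation. Result expressed as percent of parent remaining.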
For orientation: Microsomes from liver hold many membrane-bound enzymes, among them those of drug oxidation.

Series [5] addresses T1, Fatty acid synthase. As to the kind of experiment: Inhibition of FASN in human BT474 cells preincubated for 1 hr followed by [14C]-acetate addition and measured after 4 hrs by scintillation counting assay. It is filed as cell-based. The method in brief:
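BT474 breast cancer cells given 14C-acetate, which cellular FASN incorporates via acetyl-CoA into newly made radiolabeled palmitate. IC50 for blocking this incorporation is the mean of at least two separate runs.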

The nature of series [6]: Toxicity in Balb/c nude mouse at 5 mg/kg, po administered as single dose. As to conditions: in vivo. It is filed as organism-based. The procedure, abridged: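 Female Balb/c nude mice observed for acute toxicity after a single oral 5 mg/kg dose.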
Series [7] can be described thus: Intrinsic clearance in human liver microsomes. It is filed as ADME, Microsome. To be noted: read-out: CLH.
The nature of series [8]: AUC in mouse at mg/kg, po. Type of series: ADME, organism-based. On the set-up: concentration or dose not given beside the values. To be noted: in vivo. The procedure, abridged:
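Mouse oral PK study at 5 mg/kg p.o., with plasma exposure taken as AUC0-8h.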

A short description of series [9]: Toxicity in mouse assessed as drug tolerability administered as single dose. As to conditions: in vivo. The procedure, abridged: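 Mice received a single oral (PO) dose of 5 mg/kg and were watched for acute toxicity to judge tolerability. Female Balb/c nude mice were used for the fluorobenzoxazole analogues. Tolerability was expressed as whether the single dose was tolerated or as a maximum tolerated dose.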

The nature of series [10]: Intrinsic clearance in mouse liver microsomes. As to conditions: read-out: CLH. It is filed as ADME, Microsome.
Series [11] in a line: Stability in mouse liver S9 fraction after 1 hr. It is filed as ADME, subcellular. To be noted: read-out: Stability.
Series [12] can be described thus: Stability in mouse hepatocytes after 1 hr. As to conditions: read-out: Stability. It is filed as ADME, cell-based, Hepatocyte.

What is called IC50 is the point on the concentration scale where inhibition reaches its midpoint. The term AUC denotes concentration integrated over time. As a reminder, the MTD is the highest dose tested that stayed within the study's limit of toxicity.

Converted amounts (≈) assume the structure as drawn.

T1 sequence (P49327 whole entry): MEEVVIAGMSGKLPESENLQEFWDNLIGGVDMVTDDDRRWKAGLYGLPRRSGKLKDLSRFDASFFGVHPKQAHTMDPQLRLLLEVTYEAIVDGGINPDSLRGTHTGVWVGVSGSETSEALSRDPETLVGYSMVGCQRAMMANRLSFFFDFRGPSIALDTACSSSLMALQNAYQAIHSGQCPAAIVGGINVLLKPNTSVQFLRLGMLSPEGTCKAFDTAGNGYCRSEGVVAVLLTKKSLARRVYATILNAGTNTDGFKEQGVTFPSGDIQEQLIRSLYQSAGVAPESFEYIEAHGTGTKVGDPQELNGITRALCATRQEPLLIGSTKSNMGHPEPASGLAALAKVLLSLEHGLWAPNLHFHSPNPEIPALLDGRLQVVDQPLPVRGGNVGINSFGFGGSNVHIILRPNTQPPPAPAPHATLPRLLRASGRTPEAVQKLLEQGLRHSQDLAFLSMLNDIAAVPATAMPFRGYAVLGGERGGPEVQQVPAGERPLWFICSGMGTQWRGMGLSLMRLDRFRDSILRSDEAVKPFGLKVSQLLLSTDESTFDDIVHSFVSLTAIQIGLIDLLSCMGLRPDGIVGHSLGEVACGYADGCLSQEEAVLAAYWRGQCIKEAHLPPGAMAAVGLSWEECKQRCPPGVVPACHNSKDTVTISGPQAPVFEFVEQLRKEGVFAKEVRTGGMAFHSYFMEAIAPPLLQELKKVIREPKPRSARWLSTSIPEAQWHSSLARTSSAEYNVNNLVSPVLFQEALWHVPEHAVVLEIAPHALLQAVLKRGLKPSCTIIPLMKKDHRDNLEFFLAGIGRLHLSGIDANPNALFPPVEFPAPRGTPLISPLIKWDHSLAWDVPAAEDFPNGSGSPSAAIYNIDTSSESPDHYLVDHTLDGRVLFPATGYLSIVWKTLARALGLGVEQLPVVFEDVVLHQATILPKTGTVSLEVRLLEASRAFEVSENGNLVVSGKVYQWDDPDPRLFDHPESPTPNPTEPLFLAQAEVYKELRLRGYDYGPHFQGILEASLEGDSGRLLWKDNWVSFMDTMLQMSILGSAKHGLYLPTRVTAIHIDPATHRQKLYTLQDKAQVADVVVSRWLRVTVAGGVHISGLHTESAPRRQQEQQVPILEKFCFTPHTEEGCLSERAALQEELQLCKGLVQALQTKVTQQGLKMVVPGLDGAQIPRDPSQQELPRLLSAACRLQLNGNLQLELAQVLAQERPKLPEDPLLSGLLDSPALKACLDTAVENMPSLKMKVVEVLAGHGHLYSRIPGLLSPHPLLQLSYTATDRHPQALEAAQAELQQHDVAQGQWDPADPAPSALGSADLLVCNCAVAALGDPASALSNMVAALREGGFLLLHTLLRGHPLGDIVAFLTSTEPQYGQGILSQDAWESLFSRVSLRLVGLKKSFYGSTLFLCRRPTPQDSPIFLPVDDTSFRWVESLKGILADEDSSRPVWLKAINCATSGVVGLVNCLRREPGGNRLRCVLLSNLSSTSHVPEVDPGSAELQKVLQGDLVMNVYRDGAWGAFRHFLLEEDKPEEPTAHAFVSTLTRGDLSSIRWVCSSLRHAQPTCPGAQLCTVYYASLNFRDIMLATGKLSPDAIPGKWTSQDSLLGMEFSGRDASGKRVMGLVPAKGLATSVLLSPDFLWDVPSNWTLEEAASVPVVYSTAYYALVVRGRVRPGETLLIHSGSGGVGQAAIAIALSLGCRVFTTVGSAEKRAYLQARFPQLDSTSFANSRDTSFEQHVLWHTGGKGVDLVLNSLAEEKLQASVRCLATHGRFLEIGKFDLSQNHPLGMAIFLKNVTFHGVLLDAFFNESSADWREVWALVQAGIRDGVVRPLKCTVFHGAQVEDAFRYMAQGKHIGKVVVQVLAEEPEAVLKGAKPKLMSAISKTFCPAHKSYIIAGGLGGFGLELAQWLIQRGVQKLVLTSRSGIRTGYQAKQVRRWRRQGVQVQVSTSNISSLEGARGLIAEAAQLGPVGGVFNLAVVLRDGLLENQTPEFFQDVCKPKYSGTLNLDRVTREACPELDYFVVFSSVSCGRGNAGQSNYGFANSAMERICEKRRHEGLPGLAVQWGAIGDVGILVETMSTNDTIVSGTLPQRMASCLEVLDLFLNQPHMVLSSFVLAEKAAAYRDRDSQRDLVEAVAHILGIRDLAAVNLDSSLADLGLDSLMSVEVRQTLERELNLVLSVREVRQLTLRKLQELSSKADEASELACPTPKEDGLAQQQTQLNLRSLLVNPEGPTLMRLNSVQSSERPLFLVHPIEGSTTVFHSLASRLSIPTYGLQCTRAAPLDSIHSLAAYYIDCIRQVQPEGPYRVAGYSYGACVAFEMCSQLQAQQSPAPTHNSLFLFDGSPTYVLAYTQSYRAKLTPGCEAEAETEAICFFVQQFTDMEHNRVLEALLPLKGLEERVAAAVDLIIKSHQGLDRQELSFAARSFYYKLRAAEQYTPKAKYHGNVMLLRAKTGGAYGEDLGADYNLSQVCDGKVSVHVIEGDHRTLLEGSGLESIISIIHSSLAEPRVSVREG

As to `O=C(c1ccc(-c2ccc3scnc3c2)cc1)N1CCN(C(=O)C2(O)CC2)CC1`, the IC50 in [1] was found to be 17 nM; in series [2], 32 nM; in series [5] it was 11 nM. In series [3], the solubility kinetic was found to be 95 µM (≈ 38.7 µg/mL). The remaining at 0.5 h in [4] turned out to be 88%.
Consider `O=C(c1ccc(-c2nc3cc(F)ccc3o2)cc1)N1CCN(C(=O)C2(O)CC2)CC1`, for which the IC50 was determined as 52 nM in [1], 192 nM in series [2] and 61 nM in [5]. For the same compound, the Activity result in [6] is on record as “Toxic”. Also, the solubility kinetic in series [3] was 30 µM (≈ 12.3 µg/mL). Moreover, the remaining at 0.5 h in [4] is 93%.
`O=C(c1ccc(-c2ccccc2)cc1)N1CCN(C(=O)[C@@H]2CCCO2)CC1`: the IC50 in series [2] is ≥ 50000 nM. Besides, in [4], the remaining at 0.5 h was determined as 65%.
Take `O=C(c1ccc(-c2ccccc2)cc1)N1CCN(C(=O)C2(O)CCCC2)CC1`: the 50% inhibitory concentration (IC50) in series [2] is > 50000 nM.
For the compound `O=C(c1ccc(-c2ccc(F)cc2Cl)cc1)N1CCN(C(=O)C2(O)CC2)CC1`, the IC50 in [2] worked out at 310 nM; in series [5], 4960 nM. In addition, the solubility kinetic in series [3] stood at 67 µM (≈ 27 µg/mL). The remaining at 0.5 h in [4] amounted to 69%.
For the compound `O=C(c1ccc(-c2nc3ccccc3s2)cc1)N1CCN(C(=O)C2(O)CC2)CC1`, the IC50 in series [1] worked out at 214 nM; in series [2], 57 nM; in [5], 67 nM. The solubility kinetic in [3] came to 18 µM (≈ 7.33 µg/mL). The remaining at 0.5 h in [4] amounted to 84%.
For the compound `O=C(c1ccc(-c2cnc3ccccc3c2)cc1)N1CCN(C(=O)C2(O)CC2)CC1`, the IC50 in series [2] stood at 10 nM; in series [5], 12 nM. The solubility kinetic in series [3] is 82 µM (≈ 32.9 µg/mL). The remaining at 0.5 h in series [4] is 86%.
As for `O=C(c1ccc(-c2nc3ccc(Cl)cc3o2)cc1)N1CCN(C(=O)C2(O)CC2)CC1`, the concentration for half-maximal inhibition (IC50) in series [1] was 29 nM; in series [2], 97 nM; in series [5] it was 104 nM. In [3], the solubility kinetic was 7 µM (≈ 2.98 µg/mL). The remaining at 0.5 h in series [4] turned out to be 92%.
For `O=C(c1ccc(-c2nc3ccccc3o2)cc1)N1CCN(C(=O)C2(O)CC2)CC1`, the IC50 in [1] is 15 nM; in [2] it was 54 nM; in series [5] it was 101 nM. In series [3], the solubility kinetic came out at 83 µM (≈ 32.5 µg/mL). Further, the microsomal CLint in [7] and in series [10] was 7 µL/min/mg in each case. Moreover, the remaining at 0.5 h in [4] turned out to be 109%. Moreover, the AUC in series [8] is 28.7 µM·h. For the same compound, the MTD in series [9] was < 5 mg/kg.
`O=C(c1ccc(-c2ccc3ocnc3c2)cc1)N1CCN(C(=O)C2(O)CC2)CC1`: the IC50 in [1] amounted to 142 nM; in series [2], 142 nM; in series [5] it was 257 nM. The solubility kinetic in series [3] turned out to be 92 µM (≈ 36 µg/mL). The remaining at 0.5 h in series [4] was determined as 60%.
In the case of `O=C(c1ccc(-c2ccc3cnccc3c2)cc1)N1CCN(C(=O)C2(O)CC2)CC1`, the IC50 was 13 nM in [1], 13 nM in [2] and 11 nM in series [5]. Besides, the solubility kinetic in series [3] came to 77 µM (≈ 30.9 µg/mL). The remaining at 1 h in series [11] came to 0%; in [12], 1%. Further, the remaining at 0.5 h in series [4] was found to be 45%. In series [8], this compound came in with an AUC of 0.1 µM·h.
`O=C(c1ccc(-c2ccccc2)cc1)N1CCN(C(=O)C2(O)CCC2)CC1`: the concentration for half-maximal inhibition (IC50) in series [2] worked out at 1800 nM. Further, in series [4], the remaining at 0.5 h came out at 85%.
Take `O=C(c1ccc(-c2ccc3ccccc3n2)cc1)N1CCN(C(=O)C2(O)CC2)CC1`: the results for the 50% inhibitory concentration (IC50) in series [1], in series [2] and in [5] were 2 nM, 32 nM and 101 nM, respectively. The solubility kinetic in series [3] worked out at 71 µM (≈ 28.5 µg/mL). Moreover, the remaining at 0.5 h in series [4] is 79%.
In the case of `O=C(c1ccc(-c2ccccc2)cc1)N1CCN(C(=O)[C@H]2CCCO2)CC1`, the IC50 in series [2] amounted to 1100 nM. Moreover, the remaining at 0.5 h in series [4] turned out to be 100%.
